# Only some compounds are listed: those with a hit (about 5.8% of all), similar ones and a draw of the others.
# Pf Dd2 inh: P. falciparum Dd2 growth inhibitors, primary screen, SYBR Green fluorescence, single dose replicates. 72 h; hits give low values. 94,000 compounds, 2.3% hits. activity change, % at 10 µM; in the data active = activity change below about -80%
# GASC1 inh: inhibitors of GASC-1 (KDM4C) histone demethylase, primary screen, biochemical, single concentration HTS. 96,000 compounds, 0.15% hits. GST-KDM4C 2-372, H3K9me3 peptide, LANCE TR-FRET. inhibition, % at 12.5 µM;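 active = mean replicate inhibition above about 25%, with at least 55% of replicates also reaching it, limit read from the data, passing the limit was not always enough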
#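 material = GST-tagged GASC-1 (JMJD2C) catalytic fragment, aa 2-372 | amount = enzyme final amount 10 nM | medium = HEPES buffer, pH 7.5, plus ascorbate | also added = H3K9me3 peptide substrate, Fe(II), 2-oxoglutarate | dosing = single dose | times = 30 min demethylation and 1 h detection at room temperature | detection = LANCE TR-FRET | read-out basis = Fall in 671/618 emission ratio as inhibition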
# IDH1 R132H inh: inhibitors of IDH1 R132H reductase, primary screen, biochemical, plate reader, single point. AID 624101, 2012. Isocitrate dehydrogenase [NADP] cytoplasmic (Homo sapiens), O75874. 70,000 compounds, 0.18% hits. inhibition, % at 10 µM. diaphorase/resazurin fluorescence, 60 min; in the data active = inhibition above about 34%;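 note: 0% = DMSO and 100% = no enzyme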
# Target sequence (O75874 whole entry R132H): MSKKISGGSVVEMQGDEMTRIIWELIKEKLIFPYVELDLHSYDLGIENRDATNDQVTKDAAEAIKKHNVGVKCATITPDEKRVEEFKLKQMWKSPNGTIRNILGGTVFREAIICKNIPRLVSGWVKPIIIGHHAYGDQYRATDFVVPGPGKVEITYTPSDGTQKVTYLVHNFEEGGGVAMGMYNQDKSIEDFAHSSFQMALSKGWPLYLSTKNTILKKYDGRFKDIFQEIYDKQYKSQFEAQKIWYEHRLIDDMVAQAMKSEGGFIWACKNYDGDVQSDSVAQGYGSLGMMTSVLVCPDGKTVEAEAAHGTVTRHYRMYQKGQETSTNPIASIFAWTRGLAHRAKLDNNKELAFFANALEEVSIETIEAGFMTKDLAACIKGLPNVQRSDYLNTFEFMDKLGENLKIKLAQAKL
# T cruzi growth: T. cruzi intracellular proliferation inhibitors, primary screen, cell-based, beta-gal Tulahuen parasites, NIH3T3 host, luminescence; 77,000 compounds, 5.9% hits; AID 624255, 2012; T. cruzi beta-gal in NIH3T3, GalScreen luminescence, 90 h; inhibition, % at 8.34 µM;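 active = mean inhibition above about 93%, with at least 55% of replicates each passing it, limit read from the data, passing the limit was not always enough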
# The depositor's hits bear a star; ? = inconclusive; · = no result shown; ! = not confirmed by another sample.
SMILES,Pf Dd2 inh,GASC1 inh,IDH1 R132H inh,T cruzi growth
C[C@@H]1CN([C@@H](C)CO)C(=O)c2cc(C#Cc3ccccc3)cnc2O[C@H]1CN(C)CC1CCOCC1,-36,35*,25,1
O=C(c1ccc2c(c1)OCO2)N1C[C@@H]2N[C@H](C1)C2c1ccc(/C=C/c2ccccc2)cc1 (stereo partly drawn),-89*!,0,·,·
C[C@H](CO)N1C[C@H](C)[C@H](CN(C)Cc2ccc(C(=O)Nc3ccccc3N)cc2)Oc2ccc(NC(=O)Nc3ccccc3)cc2C1=O,-70,0,·,42
Cc1ccc(S(=O)(=O)N(C)C[C@@H]2Oc3cc(C#Cc4ccncc4)ccc3S(=O)(=O)N([C@@H](C)CO)C[C@@H]2C)cc1,-85*,-14,-2,-9
N#Cc1cccc(-c2ccc(C3[C@@H]4CN(S(=O)(=O)c5ccc(F)cc5)C[C@H]3N4)cc2)c1 (stereo partly drawn),-72,34*!,·,·
C[C@@H]1CCCCO[C@H](CN(C)C(=O)Nc2ccc3c(c2)OCO3)[C@H](C)CN([C@@H](C)CO)C(=O)c2cc(NC(=O)c3ccncc3)ccc2O1,-20,2,5,40
C[C@H]1CN([C@@H](C)CO)C(=O)c2cccc(NC(=O)Nc3ccc4c(c3)OCO4)c2O[C@H]1CN(C)C(=O)Nc1ccc(C(F)(F)F)cc1,13,1,0,11
CCCC#Cc1ccc2c(c1)O[C@@H](CN(C)C)[C@@H](C)CN([C@H](C)CO)S2(=O)=O,0,53*,59*,54
Cc1ccc(S(=O)(=O)Nc2ccc3c(c2)C(=O)N([C@H](C)CO)C[C@H](C)[C@@H](CN(C)CC2CC2)OCCCC[C@H](C)O3)cc1,-6,2,·,57
O=C(Nc1cc(F)ccc1F)N1CCCCN2[C@H](C1)[C@H](c1ccc(C3=CCCCC3)cc1)[C@@H]2CO,6,0,·,78
Oc1ccccc1C=Nc1ccccc1C(F)(F)F,·,·,-1,·
COc1ccc(NC(=O)Nc2ccc3c(c2)C(=O)N([C@@H](C)CO)C[C@@H](C)[C@@H](CN(C)Cc2ccc(C(F)(F)F)cc2)OCCCC[C@@H](C)O3)cc1,-83*,0,0,78
COc1ccc(S(=O)(=O)N(C)C[C@H]2Oc3cc(C#CC4CCCC4)ccc3S(=O)(=O)N([C@@H](C)CO)C[C@@H]2C)cc1,?,-3,·,40
C[C@@H]1CN([C@@H](C)CO)C(=O)c2cc(C#CCN(C)C)cnc2O[C@@H]1CN(C)Cc1ccccc1F,-11,2,0,42
CN(C)C(=O)c1cccc(-c2ccc3n(c2=O)C[C@H]2[C@H](CO)[C@@H](C(=O)NCC4CC4)N[C@@H]32)c1,·,-2,·,-134
C[C@H](CO)N1C[C@H](C)[C@@H](CN(C)Cc2ccc(Cl)c(Cl)c2)Oc2c(NC(=O)CCCCCC(=O)Nc3ccccc3N)cccc2C1=O,-72,0,·,·
COCC#Cc1cnc2c(c1)C(=O)N([C@H](C)CO)C[C@H](C)[C@@H](CN(C)Cc1ccc(-c3ccccc3)cc1)O2,-68,0,·,80
C[C@H]1CN([C@@H](C)CO)C(=O)CCCn2cc(nn2)CO[C@@H]1CN(C)C(=O)Nc1ccc(N2CCCCC2)cc1,-89*!,0,-11,-18
COc1ccc(NC(=O)CN(c2ccccc2F)S(C)(=O)=O)cc1,·,·,0,·
O=C(Cc1cccnc1)N1CC[C@H]2[C@H](CO)Nc3ccc(C#Cc4cccc(F)c4)cc3[C@H]21,-84*,1,·,·
C[C@H](CO)N1C[C@H](C)[C@H](CN(C)Cc2ccc(C(=O)Nc3ccccc3N)cc2)Oc2c(NS(=O)(=O)c3ccccc3)cccc2C1=O,-86*,-1,1,·
COc1ccccc1C#Cc1ccc([C@H]2[C@@H](C#N)N(C(=O)C3CCCC3)[C@@H]2CO)cc1,-87*,-2,·,·
COCC(=O)N(C)C[C@H]1Oc2cc(-c3ccccc3)ccc2S(=O)(=O)N([C@@H](C)CO)C[C@H]1C,34,-12,0,35
COc1ccc2c3c([nH]c2c1)[C@@H](CO)N(Cc1cccc(F)c1)CC31CCN(C(C)=O)CC1,-93*,-2,·,·
CO[C@H]1CC[C@@H]2CCOc3c(C#N)cccc3C(=O)N(C)C[C@H](OC)[C@H](C)C(=O)N(C)C[C@@H]1O2,·,-2,·,23
SMILES,Pf Dd2 inh,GASC1 inh,IDH1 R132H inh,T cruzi growth
O=C(NC[C@@H]1CC[C@@H]2[C@@H](CN2C(=O)NC2CCCC2)O1)c1ccc2c(c1)OCO2,19,·,·,·
Cc1ccc(S(=O)(=O)NCC[C@@H]2CC[C@H](NC(=O)CC3CC3)[C@@H](CO)O2)cc1,10,39*,23,-26
C[C@@H]1CCCCO[C@H](CN(C)C(=O)Nc2ccc(C(F)(F)F)cc2)[C@H](C)CN([C@@H](C)CO)C(=O)c2cc(NC(=O)C3CCCCC3)ccc2O1,-83*,0,·,94
CN1c2ccc(-c3cccc(C#N)c3)cc2[C@H]2[C@H](CCN2C(=O)C2CCCCC2)[C@H]1CO,-60,-7,·,·
Cc1ccccc1-c1ccc2c(c1)O[C@@H](CN(C)C)[C@H](C)CN([C@H](C)CO)S2(=O)=O,·,0,2,-4
COc1ccc(S(=O)(=O)N(C)C[C@H]2Oc3cc(C#CC4CCCC4)ccc3S(=O)(=O)N([C@@H](C)CO)C[C@H]2C)cc1,-75,-1,0,47
Cc1ccc(S(=O)(=O)N(C)C[C@H]2OCCCC[C@@H](C)Oc3ccc(NC(=O)C4CCCCC4)cc3C(=O)N([C@H](C)CO)C[C@@H]2C)cc1,-55,2,·,0
COc1ccc(NC(=O)Nc2ccc3c(c2)C(=O)N([C@@H](C)CO)C[C@@H](C)[C@@H](CN(C)Cc2ccc4c(c2)OCO4)OCCCC[C@@H](C)O3)cc1,-83*,1,4,85
C/C=C/c1ccc2c(c1)O[C@H](CN(C)CCC)[C@H](C)CN([C@H](C)CO)S2(=O)=O,-15,43*,84*,40
CNC(=O)C[C@H]1CC[C@@H]2[C@H](COc3ccc(NC(=O)c4ccc5c(c4)OCO5)cc3C(=O)N2C)O1,3,-1,·,74
COc1ccc(CN(C)C[C@H]2Oc3c(NC(=O)c4ccc(-c5nccs5)cc4)cccc3C(=O)N([C@H](C)CO)C[C@@H]2C)cc1,-60,1,-1,9
COC(=O)[C@@H]1[C@@H](CO)[C@@H]2Cn3c(ccc(C4=CCCCC4)c3=O)[C@@H]2N1C(=O)c1ccccc1F,-27,0,·,2
Cc1ccccc1S(=O)(=O)N1[C@H](C#N)[C@H](c2ccc(C#CC3CCCC3)cc2)[C@@H]1CO,-90*,0,·,·
C[C@@H]1CCCCO[C@H](CN(C)Cc2ccc3c(c2)OCO3)[C@@H](C)CN([C@@H](C)CO)C(=O)c2cc(NC(=O)Nc3cccc4ccccc34)ccc2O1,-88*,-2,2,69
COc1ccc(S(=O)(=O)N(C)C[C@@H]2OCCCC[C@H](C)Oc3ccc(NC(=O)Nc4ccc(C(F)(F)F)cc4)cc3C(=O)N([C@H](C)CO)C[C@H]2C)cc1,-83*,·,·,79
C[C@@H]1CN([C@H](C)CO)C(=O)c2cccc(NC(=O)Nc3ccccc3)c2O[C@@H]1CN(C)Cc1ccc(Cl)c(Cl)c1,-86*,-1,·,66

# Screening results (PubChem)
